From ChEMBL document CHEMBL4406854, “Synthesis and in-vitro anti-HIV-1 evaluation of novel pyrazolo[4,3-c]pyridin-4-one derivatives” (Eur J Med Chem, 2019)
pIC50: −log10 of the molar value. Calls of active or inactive are those of the source. The rule behind the calls is not given here.

Experiments:
[1] = Cytotoxicity against human TZM-bl cells assessed as reduction in cell viability incubated for 48 hrs by MTT assay; type: cell-based
How it was run: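 TZM-bl cells (10^4/well) were seeded overnight at 37 °C in humidified 5% CO2. Serial two-fold dilutions were added, with AZT as control, for 48 h. Viability was read by MTT, and CC50 (concentration leaving 50% of cells viable) was obtained by non-linear regression.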

[2] = test system: Human immunodeficiency virus 1; assay: Antiviral activity against HIV1 VB59 infected in human TZM-bl cells incubated for 48 hrs by bright Glo-luciferase reporter gene assay; type: functional, organism-based; details: Human immunodeficiency virus 1, VB59, TZM-bl
How it was run: (§1)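 TZM-bl cells (10^4/well, seeded the day before) were infected with pre-titrated HIV-1 VB59 or UG070 stocks for 2 h. Serial two-fold dilutions at sub-toxic concentrations were then added, with AZT as control, for 48 h. Britelite plus luciferase substrate was added and RLU measured. IC50 was derived from percent inhibition against infected untreated and uninfected controls.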

[3] = Therapeutic index, ratio of CC50 for human TZM-bl cells to IC50 for antiviral activity against HIV1 VB59 infected in human TZM-bl cells; type: toxicity, cell-based; details: read-out: Ratio CC50/IC50
How it was run: (§2)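 TI = CC50/IC50. CC50 came from 48 h MTT viability of TZM-bl cells. IC50 came from 48 h luciferase read-out in TZM-bl cells infected for 2 h with HIV-1 UG070 or VB59 and then treated with two-fold dilutions at sub-toxic concentrations.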

[4] = test system: Human immunodeficiency virus 1; assay: Antiviral activity against HIV1 UG070 infected in human TZM-bl cells incubated for 48 hrs by bright Glo-luciferase reporter gene assay; type: functional, organism-based; details: Human immunodeficiency virus 1, UG070, TZM-bl; how it was run: as §1
[5] = Therapeutic index, ratio of CC50 for human TZM-bl cells to IC50 for antiviral activity against HIV1 UG070 infected in human TZM-bl cells; type: toxicity, cell-based; details: read-out: Ratio CC50/IC50; how it was run: as §2
[6] = test system: Human immunodeficiency virus 1; assay: Antiviral activity against HIV1 92/BR/018 infected in human TZM-bl cells incubated for 48 hrs by bright Glo-luciferase reporter gene assay; type: functional, organism-based; details: Human immunodeficiency virus 1, 92/BR/018, TZM-bl
How it was run: (§3)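 TZM-bl cells (HeLa-derived, expressing CD4/CXCR4/CCR5, with an LTR-driven luciferase reporter) were seeded at 10^4 cells/well overnight. Cells were infected with pre-titrated virus for 2 h, then given serial two-fold dilutions of sub-toxic compound concentrations and incubated 48 h. Luciferase substrate was added and RLU read. IC50 was taken from percent inhibition versus infected untreated controls. NVP and AZT served as controls.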

[7] = Therapeutic index, ratio of CC50 for human TZM-bl cells to IC50 for antiviral activity against HIV1 92/BR/018 infected in human TZM-bl cells; type: toxicity, cell-based; details: read-out: Ratio CC50/IC50
How it was run: (§4)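 TI = CC50/IC50. CC50 came from TZM-bl cells (10^4/well) exposed to serial two-fold dilutions for 48 h at 37 °C, 5% CO2, with MTT viability and non-linear regression fitting. IC50 came from TZM-bl cells infected 2 h, treated with sub-toxic two-fold dilutions for 48 h, with luciferase RLU read-out.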

[8] = test system: Human immunodeficiency virus 1; assay: Antiviral activity against HIV1 N119 infected in human TZM-bl cells incubated for 48 hrs by bright Glo-luciferase reporter gene assay; type: functional, organism-based; details: Human immunodeficiency virus 1, N119, TZM-bl; how it was run: as §3
[9] = Therapeutic index, ratio of CC50 for human TZM-bl cells to IC50 for antiviral activity against HIV1 N119 infected in human TZM-bl cells; type: toxicity, cell-based; details: read-out: Ratio CC50/IC50; how it was run: as §4
[10] = Cytotoxicity against human PBMC cells assessed as reduction in cell viability incubated for 5 days by MTT assay; type: cell-based
How it was run: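 PBMCs (0.2×10^6 cells/well) were activated with PHA-p (5 µg/mL) and IL-2 (5 U/mL) and exposed to serial two-fold compound dilutions at 37 °C, 5% CO2, for 5 days. Viability was measured by MTT and CC50 calculated.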

[11] = test system: Human immunodeficiency virus 1; assay: Antiviral activity against HIV1 VB51 infected in human PBMC cells incubated for 5 days by bright Glo-luciferase reporter gene assay; type: functional, organism-based; details: Human immunodeficiency virus 1, VB51, 120 h
How it was run: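 PBMCs (0.2×10^6 cells/well) were activated with PHA-p (5µg/mL) and IL-2 (5U/mL). Sub-toxic concentrations, chosen from a 5-day MTT CC50 at 37 °C in 5% CO2, were used against R5-tropic HIV-1 VB51.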

[12] = test system: Human immunodeficiency virus 1; assay: Antiviral activity against HIV1 NARI-DR infected in human TZM-bl cells incubated for 48 hrs by bright Glo-luciferase reporter gene assay; type: functional, organism-based; details: Human immunodeficiency virus 1, NARI-DR; how it was run: as §3
[13] = Therapeutic index, ratio of CC50 for human TZM-bl cells to IC50 for antiviral activity against HIV1 NARI-DR infected in human TZM-bl cells; type: toxicity, cell-based; details: read-out: Ratio CC50/IC50; how it was run: as §4
[14] = Therapeutic index, ratio of CC50 for human PBMC cells to IC50 for antiviral activity against HIV1 VB51 infected in human PBMC cells
[15] = test system: Human immunodeficiency virus 1; assay: Antiviral activity against HIV1 NL4.3 infected in human TZM-bl cells measured upto 3 hrs by bright Glo-luciferase reporter gene assay; type: functional, organism-based
How it was run: (§5)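 Time-of-addition: TZM-bl cells seeded at 10^4 cells/well and incubated overnight, then infected with HIV-1 NL4.3 (400 TCID50) in complete DMEM containing […] DEAE-dextran. Compounds and reference antiretrovirals were applied at five times their IC50 at 0, 1, 2, 3, 4, 6, 8, 10, 18 and 24 h post infection. Luciferase (RLU) was read 48 h post infection, in triplicate, as mean±SD.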

[16] = test system: Human immunodeficiency virus 1; assay: Antiviral activity against HIV1 NL4.3 infected in human TZM-bl cells measured upto 10 hrs by bright Glo-luciferase reporter gene assay; type: functional, organism-based; how it was run: as §5

pIC50 [2]	Structure (SMILES)	CC50 at 48 h [1] [µM]	selectivity ratio [3]	other results
< 3.71	Cc1cc2c(cnn2-c2ccc(Cl)cc2)c(=O)[nH]1	260		
3.90	Cc1cc2c(cnn2-c2ccc(C)c(C)c2)c(=O)[nH]1	93.4	0.74	
< 3.69	Cc1cc2c(cnn2-c2cccc(F)c2)c(=O)[nH]1	159		
5.44	Cc1cc(C)cc(-n2ncc3c(=O)[nH]c(C)cc32)c1	679	185	pIC50 [4]: 5.55; selectivity ratio [5]: 243; pIC50 [6]: 5.13; selectivity ratio [7]: 91; pIC50 [8]: 5.49; selectivity ratio [9]: 210; CC50 at 120 h [10]: 592 µM; pIC50 [11]: 5.06; Activity [15]: Active; Activity [16]: Active; pIC50 [12]: 5.60; selectivity ratio [13]: 268; selectivity ratio [14]: 68
3.86	Cc1cc2c(cnn2-c2cccc(Br)c2)c(=O)[nH]1	72.6	0.52	
3.61	COc1cccc(-n2ncc3c(=O)[nH]c(C)cc32)c1	553	2.24	pIC50 [4]: < 3.71
< 3.77	Cc1cc2c(cnn2-c2ccc(Cl)c(Cl)c2)c(=O)[nH]1	93.5		
< 3.77	Cc1cc2c(cnn2-c2cc(Cl)cc(Cl)c2)c(=O)[nH]1	93.5		
< 3.77	Cc1cc2c(cnn2-c2ccc(C(F)(F)F)cc2)c(=O)[nH]1	100		

The next lines start with the compound.

Structure (SMILES)	pIC50 [2]	CC50 at 48 h [1] [µM]	selectivity ratio [3]	other results
Cc1cc2c(cnn2-c2ccc(Br)cc2)c(=O)[nH]1	3.86	79.8	0.58	
Cc1cc2c(cnn2-c2ccc(F)c(F)c2)c(=O)[nH]1	< 3.72	133		
Cc1cc2c(cnn2-c2ccccc2)c(=O)[nH]1	3.92	708	5.86	pIC50 [4]: 3.35
Cc1cc2c(cnn2-c2cccc(C(F)(F)F)c2)c(=O)[nH]1	3.89	34.1		
Cc1ccc(-n2ncc3c(=O)[nH]c(C)cc32)cc1	4.24	383	6.6	pIC50 [4]: 3.64; selectivity ratio [5]: 1.67
Cc1ccnc2c1NC(=O)c1cccnc1N2C1CC1 [NEVIRAPINE]				pIC50 [6]: 6.52; selectivity ratio [7]: 1990; pIC50 [8]: 3.85; selectivity ratio [9]: 4.3; CC50 at 120 h [10]: 1000 µM; pIC50 [11]: 6.72; pIC50 [12]: 3.63; selectivity ratio [13]: 2.6; selectivity ratio [14]: 5280
Cc1cn([C@H]2C[C@H](N=[N+]=[N-])[C@@H](CO)O2)c(=O)[nH]c1=O [ZIDOVUDINE]		872		CC50 at 120 h [10]: 1070 µM
Cc1cc2c(cnn2-c2cc(F)cc(F)c2)c(=O)[nH]1	< 3.72	130		
Cc1cc2c(cnn2-c2ccc(C(C)(C)C)cc2)c(=O)[nH]1	< 3.75	45.9		
